Activity calls are given as the source filed them. The calls are words filed in the database; no cut-off is given here.
What was measured:
MDA-MB-231 [1] = assay: Induction of apoptosis in human MDA-MB-231 cells expressing p53 R280K mutant assessed increase in number of Annexin-V stained cells at 6 to 12 uM incubated for 24 hrs by AnnexinV-FITC and PI staining based flow cytometry; assay type: functional, cell-based; details: dose 6-12 µM
How it was run: (§1)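 24 h treatment, DMSO control. Cells scraped, washed in PBS, then given fluorochrome-conjugated Annexin V for 15 min at RT in the dark, followed by PI (0.1 µg/ml) in binding buffer. Read by flow cytometry on LSRFortessa. Annexin V-positive cells expressed relative to the DMSO control.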

MDA-MB-231 [2] = assay: Induction of apoptosis in human MDA-MB-231 cells expressing p53 R280K mutant assessed as decrease in level of uncleaved caspase 3 level at 6 to 12 uM measured after 24 hrs by western blotting analysis; assay type: functional, cell-based; details: dose 6-12 µM
How it was run: (§2)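 Cells treated with DMSO or compound at 6 or 12 µM for 24 h, then lysed in Tris-Cl pH 8.0/NaCl/glycerol/NP-40/EDTA buffer with protease inhibitors. 100 µg lysate resolved on 4-12% SDS-PAGE and blotted to PVDF. Probed with anti-PARP or anti-caspase 3, then HRP secondary and ECL. GAPDH reprobe as control.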

MDA-MB-468 [3] = assay: Induction of apoptosis in human MDA-MB-468 cells expressing p53 R273H mutant assessed as decrease in level of uncleaved caspase 3 level at 6 to 12 uM measured after 24 hrs by western blotting analysis; assay type: functional, cell-based; details: dose 6-12 µM; how it was run: as §2
MDA-MB-231 [4] = assay: Induction of apoptosis in human MDA-MB-231 cells expressing p53 R280K mutant assessed as decrease in level of uncleaved PARP1 level at 6 to 12 uM measured after 24 hrs by western blotting analysis; assay type: functional, cell-based; details: dose 6-12 µM; how it was run: as §2
[5] = target: Cellular tumor antigen p53 (Homo sapiens) (UniProt P04637); assay: Activation of p53 in human MCF7 cells assessed as increase in p21 mRNA expression at 6 uM incubated for 4 hrs by qRT-PCR analysis; assay type: cell-based; details: filed as activator
How it was run: (§3)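 Cells treated with DMSO or 6 µM test compound for 4 h. RNA extracted, cDNA synthesised, transcript measured by TaqMan qRT-PCR and normalised to GAPDH. Averages from triplicates of repeated experiments, with standard deviation.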

MDA-MB-231 [6] = assay: Effect on p53 R280K mutant mRNA expression in human MDA-MB-231 cells at 6 uM measured after 4 hrs by qRT-PCR analysis; assay type: functional, cell-based; how it was run: as §3
MCF-10A = assay: Cytotoxicity against human MCF10A cells expressing wild type p53 assessed as inhibition of cell growth at 10 to 50 uM incubated for 24 to 72 hrs by WST-1 assay; assay type: functional, cell-based; details: dose 10-50 µM, time 24-72 hrs
CCD-841CoN = assay: Cytotoxicity against human CCD841 cells harboring wild type p53 assessed as inhibition of cell growth at 10 to 50 uM incubated for 24 to 72 hrs by WST-1 assay; assay type: functional, cell-based; details: dose 10-50 µM, time 24-72 hrs
MCF7 = assay: Inhibition of colony formation in human MCF7 cells expressing wild type p53 assessed as decrease in number of colonies at 1.5 to 24 uM incubated for 24 hrs followed by incubation in fresh medium for 10 days by methylene blue staining based analysis; assay type: functional, cell-based; details: dose 1.5-24 µM
How it was run: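 500 cells/well seeded 24 h before treatment. Cells exposed to compound or DMSO control for 24 h at 37 °C, then grown 10 days at 37 °C in RPMI with 10% FBS. Colonies fixed in methanol, stained with methylene blue and counted. Survival expressed as percent of DMSO control.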

MDA-MB-231 [7] = assay: Induction of apoptosis in human MDA-MB-231 cells expressing p53 R280K mutant assessed as increase in level of cleaved PARP1 level at 6 to 12 uM measured after 24 hrs by western blotting analysis; assay type: functional, cell-based; details: dose 6-12 µM; how it was run: as §2
MDA-MB-468 [8] = assay: Induction of apoptosis in human MDA-MB-468 cells expressing p53 R273H mutant assessed as increase in level of cleaved PARP1 level at 6 to 12 uM measured after 24 hrs by western blotting analysis; assay type: functional, cell-based; details: dose 6-12 µM; how it was run: as §2
MDA-MB-231 [9] = assay: Antiproliferative activity against human MDA-MB-231cells expressing p53 R280K mutant assessed as inhibition of cell growth at 10 to 50 uM incubated for 24 hrs by WST-1 assay; assay type: functional, cell-based; details: dose 10-50 µM
How it was run: (§4)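 WST-1 proliferation assay. Compound diluted in DMSO so that 10 μl of stock in 1 ml of cells (40,000 cells/ml) gives the test concentration at 1% DMSO. Cells plated at 4,000/well in duplicate and incubated at 37 °C for 24 h or 72 h. Result given as % of the 1% DMSO control.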

MDA-MB-231 [10] = assay: Induction of apoptosis in human MDA-MB-231 cells expressing p53 R280K mutant assessed fold increase in number of Annexin-V stained cells at 6 to 12 uM incubated for 24 hrs by AnnexinV-FITC and PI staining based flow cytometry relative to control; assay type: functional; details: dose 6-12 µM; how it was run: as §1
MDA-MB-468 [11] = assay: Induction of apoptosis in human MDA-MB-468 cells expressing p53 R273H mutant assessed fold increase in number of Annexin-V stained cells at 6 to 12 uM incubated for 24 hrs by AnnexinV-FITC and PI staining based flow cytometry relative to control; assay type: functional; details: dose 6-12 µM; how it was run: as §1
MDA-MB-468 [12] = assay: Cell cycle arrest in human MDA-MB-468 cells expressing p53 R273H mutant assessed as accumulation of cells at G1 phase at 6 uM measured after 24 hrs by PI staining based flow cytometry (reference value: 30.6%); assay type: functional
MDA-MB-436 = assay: Antiproliferative activity against human p53-null MDA-MB-436 cells assessed as inhibition of cell growth at 10 to 50 uM measured after 24 to 72 hrs by WST-1 assay; assay type: functional, cell-based; details: dose 10-50 µM, time 24-72 hrs; how it was run: as §4
[13] = system: Cellular tumor antigen p53 (Homo sapiens), P04637 [R280K]; assay: Reactivation of transactivation function to p53 R280K mutant in human MDA-MB-231 cells assessed as ATM activation by measuring increase in phosphorylation of ATM at serine 1981 residue at 6 uM measured after 24 hrs by immunoblot analysis; assay type: cell-based; details: filed as activator
How it was run: (§5)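 DMSO or 6 µM for 24 h. 250 µg of lysate run on 4-12% SDS-PAGE, blot probed with anti-pATM Ser1981 (1:500), then anti-mouse HRP secondary with ECL detection. GAPDH reprobe as control. Triplicate experiments.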

[14] = system: Cellular tumor antigen p53 (Homo sapiens), P04637 [R273H]; assay: Reactivation of transactivation function to p53 R273H mutant in human MDA-MB-468 cells assessed as ATM activation by measuring increase in phosphorylation of ATM at serine 1981 residue at 6 uM measured after 24 hrs by immunoblot analysis; assay type: cell-based; details: filed as activator; how it was run: as §5
MDA-MB-468 [15] = assay: Antiproliferative activity against human MDA-MB-468 cells transfected with non-specific siRNA assessed as inhibition of cell growth at 5 to 25 uM measured after 24 hrs by WST-1 assay; assay type: functional, cell-based; details: dose 5-25 µM
How it was run: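 MDA-MB-468 cells plated at 50-60% confluence 24 h before transfection. p53 SMARTpool or non-specific siRNA (0.430 nmol) given with Lipofectamine 2000 in Opti-MEM for 5 h, repeated after 24 h. Drug or DMSO added 72 h after the first transfection. Proliferation read by WST-1, % of DMSO control.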

Row | SMILES | Activity (MDA-MB-231 [1]) | Activity (MDA-MB-231 [2]) | Activity (MDA-MB-468 [3]) | Activity (MDA-MB-231 [4]) | Activity [5] | Activity (MDA-MB-231 [6]) | Activity (MCF-10A) | Activity (CCD-841CoN) | inhibition (MCF7) | Activity (MDA-MB-231 [7]) | Activity (MDA-MB-468 [8]) | Activity (MDA-MB-231 [9]) | fold change (FC) (MDA-MB-231 [10]) | fold change (FC) (MDA-MB-468 [11]) | Activity (MDA-MB-468 [12]) | Activity (MDA-MB-436) | Activity [13] | Activity [14] | Activity (MDA-MB-468 [15])
1 | [Se]=C=NCCC12CC3CC(CC(C3)C1)C2 | Active | Active | Active | Active | Active | inactive | inactive | inactive | Active | Active | Active |  |  |  |  |  |  |  | 
2 | S=C=NCCCC12CC3CC(CC(C3)C1)C2 |  | Active | Active | Active | Active | inactive | inactive | inactive | Active | Active | Active | Dose-Dependent Effect | 2 | 2 | 53.2% | inactive | Active | Active | Active
